High-throughput results (PubChem BioAssay)
Compounds with a hit are over-represented: about 4.6% of the library has one in this group of screens.
CHO parental Ca = signal in parental CHO cells, OX1R antagonist counter-screen. parental CHO-K1, ATP-induced calcium, Fluo-8 fluorescence. inhibition, % at 5.6 µM. 0.63% of 330,000 active;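 active = inhibition above that plate's mean sample inhibition plus 3 SD, cut at about 26% in these data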;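 note: 0% = ATP-challenged DMSO wells and 100% = DMSO wells without ATP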
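Measured by: calcium-sensitive Fluo-8 fluorescence / Test system: CHO parental line / Controls: ATP-challenged DMSO wells low, unchallenged DMSO wells high / Measure: % inhibition / Compound: single nominal dose of 5.6 µM per compound / Replicates: single well per compound, no replicates / Reagent: ATP as calcium-mobilizing challenge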
TAAR1 antagonist = human TAAR1 antagonism. 1.5% of 360,000 active. Q96RJ0. inhibition, % at 3 µM. CHO RD-HGA16 TAAR1, Fluo-8 calcium fluorescence, antagonist;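 active = inhibition above a per-plate cutoff, the mean inhibition of test compounds on that plate plus 3 SD, cut at about 49% in these data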;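 note: 0% = DMSO plus EC80 beta-PEA response and 100% = DMSO alone without agonist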
Target sequence (Q96RJ0 whole entry, looked up): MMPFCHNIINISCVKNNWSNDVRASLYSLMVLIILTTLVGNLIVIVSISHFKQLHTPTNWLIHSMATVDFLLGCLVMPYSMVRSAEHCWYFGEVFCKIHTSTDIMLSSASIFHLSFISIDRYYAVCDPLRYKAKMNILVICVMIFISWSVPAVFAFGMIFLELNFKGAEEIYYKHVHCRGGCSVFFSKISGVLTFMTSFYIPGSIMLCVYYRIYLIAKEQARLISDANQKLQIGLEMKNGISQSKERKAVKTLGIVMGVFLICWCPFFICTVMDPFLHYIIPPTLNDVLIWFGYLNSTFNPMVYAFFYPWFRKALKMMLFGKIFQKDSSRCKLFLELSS
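Test system: RD-HGA16 CHO cells with stable hTAAR1 and Gα16 / Probe or stimulus: EC80 β-phenethylamine stimulus / Times: seeding 17-24 h prior, 75-min 37 °C, 30-min RT dye loading / Detection: Fluo-8 calcium-sensitive fluorescence / Read-out basis: % inhibition scaled between DMSO and EC80 PEA controls / Repeats: singlicate, one well per test compound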
OX1R antag-1 = human HCRTR1 antagonism; 0.43% of 330,000 active; O43613; AID 434989; CHO/OX1R cells, Fluo-8 calcium fluorescence, orexin A; inhibition, % at 5 µM;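 active = inhibition above its plate's threshold, mean inhibition of all tested compounds on the plate plus 3 SD, cut at about 37% in these data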;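 note: 0% = orexin A challenge wells and 100% = SB-334867-A antagonist wells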
TAAR1 agonist = human TAAR1 agonism; CHO RD-HGA16 TAAR1, Fluo-8 calcium fluorescence; vehicle wells 0%, saturating PEA agonist 100%; activation, % at 3 µM; 0.99% of 360,000 active;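 active = activation above the mean activation of all test compounds in the run plus 3 SD, cut at about 38% in these data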
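Assay system – CHO-derived RD-HGA16 cells with stable Gα16 and human TAAR1 · Compound dosing – one-point dosing at 3 µM (nominal) · Incubation – 17-24 h seeding, 75 min 37 °C dye, 30 min RT · Measured by – kinetic Fluo-8 calcium fluorescence · Control set – DMSO vehicle as 0%, PEA at EC100 as 100% · Repeats – single well for each compound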
OX1R antag-2 = OX1R (human) antagonism; OX1R-expressing cells, FRET antagonist read-out; inhibition, % at 6.6 µM; 1.8% of 330,000 active; AID 485270; in the data active = inhibition mostly above about 38%, no sharp cut-off; inactive = mostly below about 40%;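 note: 0% = agonist challenge alone and 100% = reference antagonist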
GPR7 antagonist = blocks human GPR7 receptor signaling. P48145. 1.1% of 290,000 active. inhibition, % at 4.4 µM. AID 1861. GPR7-expressing cells, fluorescence antagonist assay; in the data active = inhibition above about 16%, passing the limit was not always enough;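 note: cells stimulated with the agonist NPW; 0% = agonist with vehicle and 100% = vehicle without agonist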
Target sequence (P48145 whole entry, looked up): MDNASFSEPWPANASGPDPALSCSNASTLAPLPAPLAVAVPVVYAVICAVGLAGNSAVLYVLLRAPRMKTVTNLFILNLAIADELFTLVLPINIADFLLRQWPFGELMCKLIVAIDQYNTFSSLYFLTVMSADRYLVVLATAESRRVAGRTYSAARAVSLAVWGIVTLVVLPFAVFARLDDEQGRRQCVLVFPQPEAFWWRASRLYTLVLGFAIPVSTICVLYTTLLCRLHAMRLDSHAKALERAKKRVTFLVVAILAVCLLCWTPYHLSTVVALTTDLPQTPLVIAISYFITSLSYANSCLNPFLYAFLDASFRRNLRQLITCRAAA
Numbers without * were called inactive; . = not tested or not shown.

SMILES	CHO parental Ca	TAAR1 antagonist	OX1R antag-1	TAAR1 agonist	OX1R antag-2	GPR7 antagonist
COc1ccc(CC(=O)Nc2nc(-c3ccc(F)c(F)c3)cs2)cc1	7	36	-23	0	13	4
COC(=O)N(NC(=O)C(O)(CCC(C)C)CCC(C)C)c1ccccc1	-23	-1	-12	0	11	24*
O=C(Nc1ccc(Nc2cccnc2)cc1)c1c[nH]c2ccccc12	.	23	.	4	.	.
CCOc1ccccc1N1CCN(c2nc(N)c(C#N)c(CC#N)c2C#N)CC1	7	50*	5	19	12	-13
FC(F)(F)Oc1ccccc1C(c1nnnn1-c1ccc2c(c1)OCCO2)N1CCN(C/C=C/c2ccccc2)CC1 (stereo unspecified)	.	0	.	1	.	.
CC(C)(C)NC(=O)C(c1ccnc2ccccc12)n1c(=O)c(-c2ccco2)nc2ccccc21 (stereo unspecified)	.	2	.	0	.	.
O=C(c1ccco1)N1CCN(c2ncnc3c2oc2ccccc23)CC1	-14	10	0	14	74*	-3
Cc1ccc(F)c(N=Cc2c(O)c3ccccc3oc2=O)c1	-7	5	-4	-1	51*	-15
CN(C)c1ccc(-c2ccnc3c2CC(C)(C(=O)NCc2cccc(Cl)c2)O3)cc1 (stereo unspecified)	.	-19	.	-1	.	.
Cc1ccc(Nc2ncccc2C(=O)NCc2cccs2)c(C)c1	-4	12	-7	19	10	2
COn1c(=O)c(-c2ccccc2)[n+]([O-])c2ccccc21	-1	-8	-12	0	42*	2
O=C(Oc1ccccc1C(=O)Oc1ccccc1)c1cccnc1	-3	2	1	2	8	-10
C/C(=N\NC(=O)C(=O)N/N=C(\C)c1cccc(O)c1)c1cccc(O)c1	-10	-5	-8	0	58*	-8
CCc1nnc(NC(=O)CSc2nnc(Cc3cc(=O)[nH]c(=O)[nH]3)n2-c2cccc(OC)c2)s1	-2	14	-10	0	12	17*
O=C(Nc1cccc(C(F)(F)F)c1)c1cc(-c2ccc(F)cc2)on1	58*	8	-19	8	10	-18
CC(C)n1cnc2c(NCc3ccccc3)cc(N[C@H](C)CO)cc21	-12	.	6	.	75*	.
CCCCn1c(N)c(N(CCOC)C(=O)c2ccc(NC3CC3)c([N+](=O)[O-])c2)c(=O)[nH]c1=O	-33	-12	-18	0	47*	.
Cn1c(O)c(N=NC(=O)CNC(=O)c2cccnc2)c2ccccc21	-7	-11	-11	0	43*	-2
O=C(Nc1ccc2c(c1)OCO2)c1cc(-c2ccc(O)cc2)on1	39*	-12	-13	6	18	-5
CC(C)c1csc(CN2CCC(C(=O)Nc3cccc(-c4ccco4)c3)CC2)n1	.	-13	.	-1	.	.
COC(=O)c1cccc(-c2ccc(/C=N/N3C(=O)C4C5C=CC(C6CC56)C4C3=O)o2)c1 (stereo unspecified)	-18	23	-13	12	25	-9
Cc1cc(C)c(NC(=O)CSc2nnc(Cc3cccn3C)n2-c2ccc(F)cc2)c(C)c1	-18	-27	-8	5	60*	12
Nc1nonc1-n1nnc(C(=O)N/N=C/c2ccccn2)c1CNc1ccccc1	-21	11	0	16	50*	-17
Cc1cc(S(=O)(=O)NCc2ccccc2)ccc1OCC(=O)Nc1cccc([N+](=O)[O-])c1	49*	41	53*	9	84*	5
CC(CCc1ccccc1)NC(=O)COC(=O)c1ccc(NC(=O)CC#N)cc1 (stereo unspecified)	1	2	6	3	8	-2
SMILES	CHO parental Ca	TAAR1 antagonist	OX1R antag-1	TAAR1 agonist	OX1R antag-2	GPR7 antagonist
c1ccc(CNc2c(-c3cccc(SC4CCCCC4)c3)nc3ccccn23)cc1	82*	55*	73*	2	35	.
COc1ccc(Cl)cc1S(=O)(=O)NC(C)C(=O)NCCN1CCOCC1 (stereo unspecified)	.	2	.	7	.	.
CC(C)(C)c1ccc(/C=C/C(=O)Nc2ccncc2)cc1	1	53*	13	3	29	0
COc1ccc(NC(=O)C[C@H]2C(=O)N(Cc3ccccc3)C[C@@H]2c2ccc(OC)cc2)cc1	.	-8	.	1	.	.
CCCNNC(=O)C(O)(c1ccccc1)c1ccccc1	1	5	-15	-1	29	0
CSc1nnc(N2C(=O)C(O)=C(C(=O)c3ccco3)C2c2cccc(Cl)c2)s1 (stereo unspecified)	33*	-2	49*	1	3	4
Cc1ccc(Oc2nc3c(c(=O)n(Cc4ccccc4F)c(=O)n3C)n2C)cc1	-12	50*	-6	20	1	-2
Nc1nc2n(n1)C(c1ccc(F)cc1)CC(c1ccc(F)cc1)N2 (stereo unspecified)	-4	-6	-9	6	8	-4
O=C(Nc1ccccc1)c1ccc(-c2ccccc2Cl)o1	-8	1	-23	7	33	3
CC(C)(C)OC(=O)NCCCC[C@H](NC(=O)c1nc[nH]c1C(=O)N1CCN(c2ccccc2)CC1)C(=O)OC(C)(C)C	-21	33	-34	15	-1	.
Cc1noc(C)c1COc1cccc(C(=O)OC(C)C(=O)Nc2ccc3c(c2)OCO3)c1 (stereo unspecified)	-2	13	-16	12	13	19*
COn1c(=O)c(-c2ccc(Cl)cc2)[n+]([O-])c2ccccc21	0	6	-3	7	53*	-12
O=C(Nc1ccccc1)N(Cc1ccccc1)C1=NCCS1	-8	5	-2	40*	12	0
O=C(/C=C/c1ccc(N2CCC(c3ccccc3)=N2)cc1)c1ccccc1	73*	30	79*	30	8	-17
CCCCCCCCN1C(=O)[C@@H](CC(=O)NCc2ccc(C)o2)C[C@@]2(C(=O)OC)C1=C[C@H](C1CCCC1)O[C@@H]2C	.	-33	.	-1	.	.
COc1ccc(OC)c(S(=O)(=O)Oc2ccc(N)c3ccccc23)c1	-3	-22	-13	1	43*	.
CCCCCC(=O)NNC(=S)NC(=O)c1ccc([N+](=O)[O-])cc1	-7	-5	-20	9	70*	-4
COC(=O)C[C@H]1CC[C@@H](NC(=O)Nc2c(C)noc2C)[C@@H](CO)O1	.	-17	.	0	.	.
COC(=O)c1c(NC(=O)c2ccco2)sc(C)c1C	-27	2	-5	4	59*	-14
COc1cccc(C(=O)N2CCN(C(=O)c3ccc(-c4ccccc4)cc3)CC2)c1OC	-5	-22	-37	3	2	-1
Cc1nn(-c2ccccc2)c(C)c1NC(=O)COC(=O)[C@@H](NC(=O)c1ccccc1)C(C)C	-20	0	-23	1	16	.
COc1ccc(CCNC(=O)c2ccc(CNS(=O)(=O)c3ccc(C(C)(C)C)cc3)cc2)cc1OC	-5	56*	4	15	26	-2
O=C(/C=C/c1c(Cl)nc2ccccn12)Nc1ccc(F)cc1	-16	0	-6	6	53*	-2
C=CCN(C(=O)c1csnn1)C(C(=O)NC1CCCC1)c1ccc(Cl)cc1 (stereo unspecified)	-15	-5	-18	-3	69*	-2
